Laboratory results reported in the EternaBench riboswitch data.

System: MS2 coat protein
Test: apparent Kd, MS2 coat protein; higher = weaker binding; RNA-MaP array; FMN 200 µM where present
Outline: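 SNAP-549-labelled MS2 coat protein, doubled from 0.7 or 1.5 nM to 3 µM, was titrated over designs transcribed by stalled E. coli RNA polymerase on Illumina sequencing-chip clusters. Titrations were run without and then with constant ligand in 100 mM Tris-HCl pH 7.5, 80 mM KCl, 4 mM MgCl2, BSA, DTT, yeast tRNA and Tween-20. The apparent Kd is the median of filtered per-cluster fits to green signal normalised to red-channel RNA signal and control-cluster median Fmax.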

[1] = designed as: OFF switch for flavin mononucleotide, no ligand
[2] = ligand present: flavin mononucleotide, designed as: OFF switch for flavin mononucleotide
[3] = designed as: ON switch for flavin mononucleotide, no ligand
[4] = ligand present: flavin mononucleotide, designed as: ON switch for flavin mononucleotide

Sequence	apparent Kd [1]	apparent Kd [2]	apparent Kd [3]	apparent Kd [4]
UAAGGGUAAUGAGGAUAUAACGGGUGACAUGAGGAUCACCCAUGUGGUUUGUUAUGGUCGAGCCGUUAGAAGGCAUUGUAAGCA	1070 nM	1120 nM		
UUUUUACAUGAGGAUCACCCAUGUCAGGAUAUUCUUAUAUUUUAUUAUUUUAUUUUUUGAAGAAGGGACUAUUA	118 nM	70.5 nM		
GUGUGAUUAAGAGGAUAUAUACAACAUGAGGAUCACCCAUGUACCCGUGUAGUAGAAGGUUUGUUUUUAUAUAAUAUUAUAUUU			26.5 nM	21.9 nM
UGUGCGUAUGUGAGGAUAUGCUGGUCCUUGGAUCGGCAGAAGGCACAUGAGGAUCACCCAUGUGGUGUCGUACA	493 nM	19.2 nM		
AAGUCGACGGUGAGGAUAUAGGUCGAACGACAGAUCUAGAAGGCACAUGAGGAUCACCCAUGUGGGUAACGUCG	19.6 nM	28.4 nM		
GGAUGCAAAGAGAAGGGCUACUGGUUGAAACCUGCGGCCUCUGGAACAUGAGGAUCACCCAUGUAGCAGGAUAUCUUUACGUCA	173 nM	39.4 nM		
ACCACGGGAGGAUAUACAUGAGGAUCACCCAUGUCAACUCCACGUGCCCACGUCCUCUGUAGAAGGCCCUACAU	16 nM	24.3 nM		
UGUGUGUGGCAGGAUAUGCAGGUAAUAGGACGGGUAGAAGGGUCUACAUGAGGAUCACCCAUGUGGCCGGUUGG	16.1 nM	16 nM		
GGACAUUUACAGAAGGGCAAGUUGGAUCGCGGAUAACGCGAUCCGACUUGCAGGAUAUGUUGAACAUGAGGAUCACCCAUGUCU			7.99 nM	8.52 nM
AAAGCACGAGGAUAUACAUGAGGAUCACCCAUGUAUAACCAAAAAAAAAGAUCCUCAUGUAGAAGGCGUGCAAA	18.9 nM	16.8 nM		
AAAAGACAUGAGGAUCACCCAUGUCAAGACGUGGGAGGAUAUGUAUGGAAACCAGACUGUACAGAAGGCCUUUGUC			46.8 nM	20.1 nM
ACGAAGAUACAGAAGGGUAAAUUAGUUAAUUAUAAUUUGGUUAUGCACUACAGGAUAUGUUAUACAUGAGGAUCACCCAUGUUC			18.2 nM	13.7 nM
UUAUUAGCAGGAUAUAUCCAGGAUCACAUGAGGAUCACCCAUGUGACCGCUUGAGAUUCUAUAGAAGGGCUUUAUU	19.6 nM	18.1 nM		
GGUAUGUGAGGAUAUGGGAUUGUAGACAUGAGGAUCACCCAUGUCAUGUCCGAUCAUUGCCCAGAAGGUAUCCGCU	25.6 nM	27.1 nM		
AUAAAUGAGGAGGAUAUCGAAUCGGAAACGAUUCGAGAAGGCCUAACAUGAGGAUCACCCAUGUUCCUUAAAUA	28.8 nM	42.2 nM		
CCGGAAAUGAAGGAUAUAGGUGUCGAUAGACUCCUAGAAGGUCAUACAUGAGGAUCACCCAUGUGUCCUACCGG	15.7 nM	32.6 nM		
GCAGGAUAAGUGAGGAUAUACCUCUGGAUACAGAGGUAGAAGGCACAUGAGGAUCACCCAUGUUACUCACCUGC	11.9 nM	33.8 nM		
CUCAAGUCAGGAUAUCCAGCUGUGUUCCGGGACUCGUAGUUGGAGAAGGGACAUGAGGAUCACCCAUGUCAGCC	32.3 nM	67.8 nM		
UAAUGUAUAUAGGAUAUCUAGCUGGAUACAGCUAGAGAAGGAUGUACAUGAGGAUCACCCAUGUAAAUCUCAAU	18.3 nM	31.2 nM		
ACAGCGUGAGGAUAUACAUGAGGAUCACCCAUGUAUGGCAGGUUAUCCUGUCGUGAGUGUAGAAGGCACGCUGU	17.4 nM	58.9 nM		
CCAUGCGGAUGAGGAUAUUCAUCCAUGAGGAUAGAAGAAGGCGUACAUGAGGAUCACCCAUGUAUACACAUGAGGAUCCCUUAC	462 nM	420 nM		
ACAAAUGGAGGAUAUACAUGAGGAUCACCCAUGUUUAUCCUACAUGUGUGAUAAUAAUGUAGAAGGCCAUAUGA	15.9 nM	12.5 nM		
ACAAAUGGAGGAUAUACAUGAGGAUCACCCAUGUUUAUCCUACAUAUGUGAUCCUCAUGUAGAAGGCCAUUUGA	11.4 nM	10.8 nM		
AGUCGGAGCAGAGGAUAUACAUGAGGAUCACCCAUGUAAUAUGAUCUAGCCAGGAAACUGGCAAUGUAGAAGGCUGCUCCGACA	92.3 nM	797 nM		
